Here are results for 1 molecule from ChEMBL document CHEMBL3352401, “Synthesis and antiviral activity of new phenylimidazopyridines and N-benzylidenequinolinamines derived by molecular simplification of phenylimidazo[4,5-g]quinolines” (Eur J Med Chem, 2014).

A value given as a limit tells only on which side of the number the result lay.

Data set [1] in a line: Antiviral activity against Vaccinia virus Lister ATCC VR-1549 infected in Vero 76 cells after 3 days by plaque reduction assays. It is filed as functional, cell-based. As to conditions: ATCC VR-1549, Vero 76, 72 h. A general note: Plaques are areas of infected cells; plaque reduction assays count them against a control.
The next data set has as its system Coxsackievirus B5. Nature of the data set: Antiviral activity against Coxsackievirus B5 Faulkner (ATCC VR-185) infected in Vero 76 cells after 3 days by plaque reduction assays. It counts as functional, organism-based. To be noted: Enterovirus B, Vero 76, 72 h.
Data set [2] concerns Human poliovirus 1 strain Sabin. Nature of the data set: Antiviral activity against Poliovirus 1 strain Sabin ATCC VR-1562 infected in Vero 76 cells after 2 days by plaque reduction assays. It counts as functional, organism-based. To be noted: Enterovirus C, ATCC VR-1562, Vero 76, 48 h.
Data set [3] in a line: Cytotoxicity against mock-infected bovine MDBK cells assessed as reduction in proliferation after 72 hrs by MTT method. It counts as cell-based, Bos taurus. To be noted: cattle. The method, boiled down: (§1)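 MDBK and BHK cells seeded at 6 × 10⁵ and 1 × 10⁶ cells/mL respectively. Medium was MEM-Earle with L-glutamine, 1 mM pyruvate and kanamycin, plus 10% horse serum (MDBK) or 10% FBS (BHK). Cells exposed to serial compound dilutions at 37 °C, 5% CO₂; MTT viability read at 72 h. CC50 by linear regression versus untreated controls.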
On the technique in general: Formazan colour is commonly taken as a measure of viable cells.

Another data set relates to Yellow fever virus. In words: Antiviral activity against Yellow fever virus 17D Stamaril Pasteur J07B01 infected in BHK21 cells assessed as protection from virus-induced cytopathogenicity after 3 to 4 days by MTT method. It counts as functional, cell-based. As to conditions: Stamaril Pasteur J07B01, BHK-21. The method, boiled down:
(§2)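 Confluent monolayers grown overnight (BHK-21 at 5×10⁴ cells/well for YFV and Reo-1; MDBK at 3×10⁴ cells/well for BVDV). Infection at m.o.i. 0.01 for 2 h in maintenance MEM-Earle with 0.5% inactivated FBS, then serial compound dilutions added. Viability read by MTT after 3–4 days at 37 °C. EC50 taken from linear regression against untreated controls.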
A general note: Protection from cytopathic effect is a common read-out in antiviral testing.

The nature of data set [4]: Half life in pH 7.4 buffered solution. It is filed as physicochemical. The procedure, abridged: (§3)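 Compound kept at 37 °C in pH 7.4 phosphate buffer (chemical) or plasma (enzymatic), sampled hourly. Plasma aliquots extracted with acetonitrile (1:2) and centrifuged 1000 g for 10 min. Supernatant or buffer analysed by reversed-phase HPLC, methanol/water 80:20, detection at 250 nm. Pseudo-first-order t½ taken from the slope of log remaining compound versus time.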

A short description of data set [5]: Ratio of Cidofovir EC50 to compound EC50 for Vaccinia virus Lister ATCC VR-1549 infected in Vero 76 cells after 3 days by plaque reduction assays. It counts as functional.
Data set [6] in a line: Antiviral activity against Bovine viral diarrhea virus 1-NADL ATCC VR-534 infected in MDBK cells assessed as protection from virus-induced cytopathogenicity after 3 to 4 days by MTT method. It counts as functional, cell-based. As to conditions: Bovine viral diarrhea virus isolates and strains, ATCC VR-534, MDBK. The procedure, abridged: as §2
The nature of data set [7]: Cytotoxicity against mock-infected hamster BHK21 cells assessed as reduction in proliferation after 72 hrs by MTT method. It is filed as cell-based, Mesocricetus auratus, BHK-21. The method, boiled down:
as §1

A short description of data set [8]: Cytotoxicity against mock-infected human MT4 cells assessed as reduction in proliferation after 96 hrs by MTT method. It is filed as cell-based. The method, boiled down: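 Exponentially growing MT-4 cells seeded at 1 × 10⁵ cells/mL in RPMI-1640 with 10% FBS, penicillin and streptomycin. Held 96 h at 37 °C, 5% CO₂ with or without serial compound dilutions; viability by MTT. Compounds dissolved in DMSO at 100 mM stock, then diluted in medium. CC50 by linear regression.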

Data set [9] is described as follows: Antiviral activity against Simian virus 12 3651 (ATCC VR- 214) infected in BHK21 cells assessed as protection from virus-induced cytopathogenicity after 3 to 4 days by MTT method. It counts as functional, cell-based. To be noted: BHK-21. The method, boiled down:
as §2

For data set [10], the system named is Vesicular stomatitis Indiana virus. In words: Antiviral activity against Vesicular stomatitis Indiana virus ATCC VR 158 infected in Vero 76 cells after 2 days by plaque reduction assays. As to conditions: ATCC VR 158, Vero 76, 48 h. It is filed as functional, organism-based.
For another data set, the system named is Human alphaherpesvirus 1. In words: Antiviral activity against Human herpesvirus 1 strain KOS ATCC VR- 1493 infected in Vero 76 cells after 3 days by plaque reduction assays. It counts as functional, organism-based. As to conditions: Human alphaherpesvirus 1, KOS ATCC VR1493, Vero 76, 72 h.
A short description of data set [11]: Cytotoxicity against mock-infected African green monkey Vero 76 cells assessed as reduction in proliferation after 48 to 96 hrs by MTT method. It is filed as cell-based. To be noted: chlorocebus sabaeus, Vero 76 cells (mock-infected). The method, boiled down:
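Vero-76 cells seeded at 4 × 10⁵ cells/mL in D-MEM with L-glutamine, kanamycin and 10% FBS. Incubated at 37 °C, 5% CO₂, with or without serial dilutions of compound; viability read by MTT after 48–96 h. Run in parallel with antiviral assays. CC50 obtained by linear regression of % of untreated control.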

The nature of data set [12]: Antiviral activity against Human respiratory syncytial virus A2 ATCC VR-1540 infected in Vero 76 cells after 5 days by plaque reduction assays. It counts as functional, cell-based. To be noted: ATCC VR-1540, Vero 76, 120 h.
Data set [13] can be described thus: Half life in plasma (unknown origin). It counts as ADME, cell-free. As to conditions: unidentified. The method, boiled down: as §3

Usually EC50 stands for the concentration giving half of the maximal effect. The CC50 is the concentration at which the toxic effect on the cells reaches its halfway point. The term half-life denotes the time in which the quantity being followed falls by half.

For `N#Cc1ccc(-c2nc3cc(Br)cnc3[nH]2)cc1`, the EC50 in data set [1] was 2 µM; with Coxsackievirus B5 it was more than 73 µM; in data set [2], more than 73 µM; in the data set on Yellow fever virus, more than 100 µM; in data set [6] it was more than 100 µM; in data set [9], more than 100 µM. Also, the EC50 in [10] was more than 73 µM; with Human alphaherpesvirus 1, 15 µM; in data set [12], more than 73 µM. The CC50 at 72 h in data set [3] and in [7] was more than 100 µM throughout. The half-life in [4] is more than 4 h; in [13], 2 h. Further, the “Ratio EC50” value in data set [5] is 10. Moreover, in data set [8], the CC50 at 96 h amounted to 53 µM. Also, the CC50 in data set [11] amounted to 73 µM.
